Numbered stars: 1 amine (or outer) side, 2 acyl side, 3 side chain; on linkers, the order of the positions; unused ones are H or OH. Peptide text beside a SMILES is read from it. * marks the point of attachment. X1 = Nc1nc2[nH]cc(CCc3ccc(C(=O)*)cc3)c2c(=O)[nH]1; γGlu = O=C(O)[C@H](CCC(=O)[*:2])N[*:1]

The subject of data set [1] is GL261 mouse glioma cell line. The experiment in a line: Cytotoxicity assay against the mouse glioma cell line GL261.
Data set [2] is classed as physicochemical. The following applies: for hydrogel formation: 30 mM in 1× DPBS solution, overnight ageing, vial inversion; for self-assembled morphology (cryo-TEM): 1× DPBS, aged over 24 h at room temperature, PemFE 4 mM, C12FE 10 mM. The method in brief:
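Self-assembled nanostructures imaged by cryo-TEM after aging over 24 h at room temperature. For gelation, lyophilized test peptide powder was dissolved in 1× DPBS at a final 30 mM and sonicated 2 min to aid dissolution. Samples were aged overnight, and gel formation was recorded by photographing inverted vials.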

Data set [3] in a line: Cytotoxicity assay against the mouse glioma cell line GL261.

Turning to FFEE [C12FE], the cell toxicity entry in data set [1] (GL261 cells, concentrations up to 100 μM) is “did not show any significant cell toxicity”. Besides, in data set [2], the hydrogel formation entry is recorded as “formation of self-supporting hydrogels” and the “self-assembled morphology (cryo-TEM)” value is recorded as “filamentous nanostructures”.
For orientation: IC50 means the concentration needed to halve the response being measured. As to `Nc1nc2[nH]cc(CCc3ccc(C(=O)N[C@@H](CCC(=O)O)C(=O)O)cc3)c2c(=O)[nH]1` [Pem, Pemetrexed, reference compound], the IC50 in data set [1] (Mus musculus, GL261, read-out: IC50 (cytotoxicity)) was 130 nM.
`Nc1nc2[nH]cc(CCc3ccc(C(=O)N[C@@H](CCC(=O)N[C@@H](Cc4ccccc4)C(=O)N[C@@H](Cc4ccccc4)C(=O)N[C@@H](CCC(=O)O)C(=O)N[C@@H](CCC(=O)O)C(=O)O)C(=O)O)cc3)c2c(=O)[nH]1` [PemFE] ({X1-γGlu}-FFEE-OH) gave an IC50 in data set [3] of 2290 nM. For the same compound, in data set [2], the hydrogel formation entry is “formation of self-supporting hydrogels” and the “self-assembled morphology (cryo-TEM)” value is reported as “filamentous nanostructures”.

The values above are taken from paper PMC5773287 (ACS nano, 2017).
